This passage reports MIC, Activity and MBC results from ChEMBL document CHEMBL1149749, “Antibacterial activity of totarol and its potentiation” (1992).

Converted amounts (≈) assume the structure as drawn. The source made the active and inactive calls. The rule behind the calls is not given here.

The test system of assay [1] is Staphylococcus aureus. Nature of the assay: Antibacterial activity against penicillin-susceptible Staphylococcus aureus ATCC 12598 after 2 days by twofold serial dilution method. The class given is functional. As to conditions: ATCC 12598, 48 h. The procedure, abridged:
(§1)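 Twofold serial broth dilution in each organism's own medium, DMF held at 1% in all tubes. The highest concentration was 400 µg/ml unless otherwise specified. MIC was taken as the lowest concentration with no visible growth, and determinations were done in duplicate.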

For another assay, the system named is Penicillium chrysogenum. As to the kind of experiment: Antifungal activity against Penicillium chrysogenum ATCC 10106 up to 400 ug/ml after 2 days by twofold serial dilution method. The class given is functional, organism-based. The procedure, abridged:
as §1

The subject of assay [2] is Streptococcus mutans. As to the kind of experiment: Antibacterial activity against Streptococcus mutans ATCC 25175 after 2 days by twofold serial dilution method. As to conditions: ATCC 25175, 48 h. The assay is classed as functional. The procedure, abridged: as §1
For assay [3], the system named is Corynebacterium ammoniagenes. Nature of the assay: Antibacterial activity against Brevibacterium ammoniagenes ATCC 6872 after 2 days by twofold serial dilution method. The assay is classed as functional. As to conditions: ATCC 6872, 48 h. An outline of the steps: as §1
The test system of assay [4] is Cutibacterium acnes. As to the kind of experiment: Antibacterial activity against Propionibacterium acnes ATCC 11827 after 2 days by twofold serial dilution method. The class given is functional. As to conditions: ATCC 11827, 48 h. The procedure, abridged: as §1
The next assay has as its system Candida albicans. As to the kind of experiment: Antifungal activity against Candida albicans ATCC 18804 up to 400 ug/ml after 2 days by twofold serial dilution method. The class given is functional, organism-based. An outline of the steps:
as §1

The test system of the next assay is Klebsiella aerogenes. Nature of the assay: Antibacterial activity against Enterobacter aerogenes ATCC 13048 up to 400 ug/ml after 2 days by twofold serial dilution method. The class given is functional, organism-based. The procedure, abridged:
as §1

Another assay has as its system Pseudomonas aeruginosa. Nature of the assay: Antibacterial activity against Pseudomonas aeruginosa ATCC 10145 up to 400 ug/ml after 2 days by twofold serial dilution method. The assay is classed as functional, organism-based. The procedure, abridged: as §1
Assay [5] relates to Bacillus subtilis. Nature of the assay: Antibacterial activity against Bacillus subtilis ATCC 9372 after 2 days by twofold serial dilution method. As to conditions: ATCC 9372, 48 h. The class given is functional. An outline of the steps:
as §1

The next assay relates to Saccharomyces cerevisiae. Nature of the assay: Antifungal activity against Saccharomyces cerevisiae ATCC 7754 up to 400 ug/ml after 2 days by twofold serial dilution method. The assay is classed as functional, organism-based. The procedure, abridged:
as §1

A further assay has as its system Escherichia coli. Nature of the assay: Antibacterial activity against Escherichia coli ATCC 13048 up to 400 ug/ml after 2 days by twofold serial dilution method. The class given is functional, organism-based. An outline of the steps: as §1
The subject of the next assay is Malassezia. Nature of the assay: Antifungal activity against Pityrosporum ovale ATCC 14521 up to 400 ug/ml after 2 days by twofold serial dilution method. The assay is classed as functional, organism-based. The procedure, abridged: as §1
The subject of assay [6] is Bacillus subtilis. As to the kind of experiment: Antibacterial activity against Bacillus subtilis ATCC 9372 up to 400 ug/ml after 2 days by twofold serial dilution method. The class given is functional, organism-based. The procedure, abridged: as §1
The test system of assay [7] is Staphylococcus aureus. Nature of the assay: Antibacterial activity against penicillin-susceptible Staphylococcus aureus ATCC 12598 up to 400 ug/ml after 2 days by twofold serial dilution method. The assay is classed as functional, organism-based. The procedure, abridged:
as §1

For assay [8], the system named is Cutibacterium acnes. As to the kind of experiment: Antibacterial activity against Propionibacterium acnes ATCC 11827 up to 400 ug/ml after 2 days by twofold serial dilution method. The assay is classed as functional, organism-based. An outline of the steps: as §1
Assay [9] deals with Staphylococcus aureus. Nature of the assay: Antibacterial activity against penicillin-resistant Staphylococcus aureus ATCC 29247 up to 400 ug/ml after 2 days by twofold serial dilution method. The assay is classed as functional, organism-based. The procedure, abridged: (§2)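 Twofold serial broth dilution, highest concentration 400 µg/ml. Samples were delivered in DMF, kept at 1% in the medium throughout. MIC was the lowest concentration with no visible growth, determined in duplicate.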

Assay [10] has as its system Streptococcus mutans. As to the kind of experiment: Antibacterial activity against Streptococcus mutans ATCC 25175 up to 400 ug/ml after 2 days by twofold serial dilution method. The class given is functional, organism-based. An outline of the steps: as §1
For assay [11], the system named is Corynebacterium ammoniagenes. As to the kind of experiment: Antibacterial activity against Brevibacterium ammoniagenes ATCC 6872 up to 400 ug/ml after 2 days by twofold serial dilution method. The assay is classed as functional, organism-based. The procedure, abridged: as §1
The test system of assay [12] is Staphylococcus aureus. Nature of the assay: Antibacterial activity against penicillin-resistant Staphylococcus aureus ATCC 29247 after 2 days by twofold serial dilution method. The class given is functional. As to conditions: ATCC 29247, 48 h. An outline of the steps:
as §2

Regarding `CC(C)c1c(O)ccc2c1CC[C@H]1C(C)(C)[C@@H](O)CC[C@]21C` [TOTARADIOL], the MIC (as a rule, the lowest concentration found to suppress growth) with Staphylococcus aureus [1] was 50 µg/mL (≈ 165 µM); with Streptococcus mutans [2] it was 200 µg/mL (≈ 661 µM); in [3], 100 µg/mL (≈ 331 µM); in the assay with Cutibacterium acnes [4], 25 µg/mL (≈ 82.7 µM); in the assay with Bacillus subtilis [5], 25 µg/mL (≈ 82.7 µM). For the same compound, the outcome in the assay with Penicillium chrysogenum, with Candida albicans, in the assay on Klebsiella aerogenes, with Pseudomonas aeruginosa, with Saccharomyces cerevisiae and with Escherichia coli was inactive. Further, the outcome with Malassezia was inactive.

Regarding `CC(C)c1c(O)ccc2c1CC[C@H]1[C@@](C)(C(=O)O)CCC[C@]21C`, the outcome in the assay on Penicillium chrysogenum, with Bacillus subtilis [6], in the assay with Staphylococcus aureus [7], in the assay on Cutibacterium acnes [8], in the assay with Staphylococcus aureus [9] and in the assay on Candida albicans was inactive. Besides, the result (in the assay with Streptococcus mutans [10]; in the assay with Klebsiella aerogenes; in [11]; with Pseudomonas aeruginosa; in the assay on Saccharomyces cerevisiae; in the assay with Escherichia coli) was inactive. The result in the assay with Malassezia was inactive.

On to `CC(C)c1c(O)ccc2c1CC[C@H]1[C@@](C)(CO)CCC[C@]21C`, for which the result in the assay with Penicillium chrysogenum, with Bacillus subtilis [6], in the assay with Staphylococcus aureus [7], in the assay on Cutibacterium acnes [8], in the assay with Staphylococcus aureus [9] and with Candida albicans was inactive. In addition, the outcome (with Streptococcus mutans [10]; in the assay with Klebsiella aerogenes; in assay [11]; with Pseudomonas aeruginosa; in the assay on Saccharomyces cerevisiae; in the assay with Escherichia coli) was inactive. Further, the outcome with Malassezia was inactive.

As for `CC1(C)S[C@@H]2[C@H](NC(=O)Cc3ccccc3)C(=O)N2[C@H]1C(=O)O` [PENICILLIN G], the minimal inhibitory concentration (MIC) against Staphylococcus aureus [1] is 0.049 µg/mL (≈ 0.147 µM); against Staphylococcus aureus [12] it was more than 800 µg/mL; with Streptococcus mutans [2], 0.049 µg/mL (≈ 0.147 µM); in assay [3] it was 0.39 µg/mL (≈ 1.17 µM); against Cutibacterium acnes [4], 0.012 µg/mL (≈ 0.0359 µM); against Bacillus subtilis [5], 50 µg/mL (≈ 150 µM).

Turning to `CC(C)c1c(O)ccc2c1CC[C@H]1[C@@](C)(C=O)CCC[C@]21C`, the outcome with Penicillium chrysogenum, with Bacillus subtilis [6], with Staphylococcus aureus [7], in the assay with Cutibacterium acnes [8], in the assay with Staphylococcus aureus [9] and in the assay with Candida albicans was inactive. The result (with Streptococcus mutans [10]; in the assay with Klebsiella aerogenes; in assay [11]; in the assay with Pseudomonas aeruginosa; with Saccharomyces cerevisiae; in the assay with Escherichia coli) was inactive. The result in the assay with Malassezia was inactive.

Regarding `CC(C)c1c(O)ccc2c1CC[C@H]1C(C)(C)CCC[C@]21C` [TOTAROL], the MBC – broadly, the lowest tested concentration that kills the bacteria rather than only halting them – in the assay with Staphylococcus aureus [1] is 1.56 µg/mL (≈ 5.45 µM); with Streptococcus mutans [2], 0.78 µg/mL (≈ 2.72 µM); in assay [3], 6.25 µg/mL (≈ 21.8 µM); in the assay on Cutibacterium acnes [4], 0.78 µg/mL (≈ 2.72 µM); in the assay with Bacillus subtilis [5], 1.56 µg/mL (≈ 5.45 µM). Besides, the MIC against Staphylococcus aureus [1] turned out to be 1.56 µg/mL (≈ 5.45 µM); against Staphylococcus aureus [12], 0.78 µg/mL (≈ 2.72 µM); in the assay on Streptococcus mutans [2], 0.78 µg/mL (≈ 2.72 µM); in assay [3] it was 0.78 µg/mL (≈ 2.72 µM); in the assay with Cutibacterium acnes [4], 0.39 µg/mL (≈ 1.36 µM); against Bacillus subtilis [5], 1.56 µg/mL (≈ 5.45 µM). The outcome with Penicillium chrysogenum, with Candida albicans, with Klebsiella aerogenes, in the assay with Pseudomonas aeruginosa, in the assay with Saccharomyces cerevisiae and with Escherichia coli was inactive. Moreover, the result in the assay with Malassezia was inactive.
